Reference: ChEMBL document CHEMBL1126110, “Antirhinoviral activity of heterocyclic analogs of Win 54954” (1992)
Values after ≈ are worked out from the molar mass of the structure shown. One block for each compound: values may come before it. Active and inactive are the calls of the source. No cut-off for these calls is given here.

Assays:
Human rhinovirus sp. [1] = assay: (§1) In vitro inhibition of 80% of the serotypes; assay type: functional
How it was run: (§2)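 Fifteen rhinovirus serotypes (HRV-14 plus 14 more) were each run in a plaque reduction assay in HeLa-Ohio cells. The MIC for each serotype was the μM concentration giving 50% plaque reduction. MIC80 is the concentration that inhibited 80% of the serotypes tested.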

rhinovirus B14 [2] = assay: Minimum inhibitory concentration in vitro against HRV-14 in a plaque reduction assay; assay type: functional, human rhinovirus type 14; settings: Rhinovirus B
How it was run: (§3)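 Plaque reduction assay in HeLa-Ohio cells. MIC is the concentration (μM) that cut plaque number by 50%.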

rhinovirus B14 [3] = assay: Minimum inhibitory concentration in vitro against HRV-14 in a plaque reduction assay; NA=Not active; assay type: functional, organism-based; settings: human rhinovirus type 14; how it was run: as §3
rhinovirus A50 = assay: Minimum inhibitory concentration against human rhinovirus serotype 50; assay type: functional; settings: Rhinovirus A; how it was run: as §3
rhinovirus A22 = assay: Minimum inhibitory concentration against human rhinovirus serotype 22; assay type: functional; settings: Rhinovirus A; how it was run: as §3
rhinovirus A21 = assay: Minimum inhibitory concentration against human rhinovirus serotype 21; assay type: functional; settings: Rhinovirus A; how it was run: as §3
rhinovirus A25 = assay: Minimum inhibitory concentration against human rhinovirus serotype 25; assay type: functional; settings: Rhinovirus A; how it was run: as §3
rhinovirus A89 = assay: Minimum inhibitory concentration against human rhinovirus serotype 89; assay type: functional; settings: Rhinovirus A; how it was run: as §3
rhinovirus B14 [4] = assay: Minimum inhibitory concentration against human rhinovirus serotype 14; assay type: functional; settings: Rhinovirus B; how it was run: as §3
rhinovirus A41 = assay: Minimum inhibitory concentration against human rhinovirus serotype 41; assay type: functional; settings: Rhinovirus A; how it was run: as §3
rhinovirus B86 = assay: Minimum inhibitory concentration against human rhinovirus serotype 86; assay type: functional; settings: Rhinovirus B; how it was run: as §3
Human rhinovirus 1A = assay: Minimum inhibitory concentration against human rhinovirus serotype 1A; assay type: functional; how it was run: as §3
rhinovirus A15 = assay: Minimum inhibitory concentration against human rhinovirus serotype 15; assay type: functional; settings: Rhinovirus A; how it was run: as §3
rhinovirus A2 [5] = assay: (§4) Minimum inhibitory concentration against human rhinovirus serotype 2; assay type: functional; settings: Rhinovirus A; how it was run: as §3
rhinovirus A30 = assay: Minimum inhibitory concentration against human rhinovirus serotype 30; assay type: functional; settings: Rhinovirus A; how it was run: as §3
rhinovirus A1B = assay: Minimum inhibitory concentration against human rhinovirus serotype 1B; assay type: functional; settings: Rhinovirus A; how it was run: as §3
rhinovirus A67 = assay: Minimum inhibitory concentration against human rhinovirus serotype 67; assay type: functional; settings: Rhinovirus A; how it was run: as §3
rhinovirus B6 = assay: Minimum inhibitory concentration against human rhinovirus serotype 6; assay type: functional; settings: Rhinovirus B; how it was run: as §3
Human rhinovirus sp. [6] = assay: as §1; assay type: functional; how it was run: as §2; remark: listed apart in the source
rhinovirus A2 [7] = assay: as §4; assay type: functional; settings: Rhinovirus A; how it was run: as §3; remark: listed apart in the source

SMILES: Cc1cc(CCCCCOc2c(Cl)cc(-c3nc(C)c(C)o3)cc2Cl)on1
MIC80 (Human rhinovirus sp. [1]): 1.3 µM (≈ 0.532 µg/mL)
MIC (rhinovirus B14 [2]): 2.79 µM (≈ 1.14 µg/mL)

SMILES: Cc1cc(CCCCCOc2c(Cl)cc(-c3ccc(C)s3)cc2Cl)on1
MIC80 (Human rhinovirus sp. [1]): 1.71 µM (≈ 0.702 µg/mL)
MIC (rhinovirus B14 [2]): 5.2 µM (≈ 2.13 µg/mL)

SMILES: Cc1cc(CCCCCOc2c(Cl)cc(-c3cccc(C)n3)cc2Cl)on1
MIC80 (Human rhinovirus sp. [1]): 1.93 µM (≈ 0.782 µg/mL)
MIC (rhinovirus B14 [2]): 5.88 µM (≈ 2.38 µg/mL)

SMILES: Cc1cc(CCCCCOc2c(Cl)cc(-c3cccnc3)cc2Cl)on1
MIC (rhinovirus B14 [2]): 6.6 µM (≈ 2.58 µg/mL)

SMILES: Cc1cc(CCCCCOc2c(Cl)cc(-c3cccn3C)cc2Cl)on1
MIC (rhinovirus B14 [3]): inactive

SMILES: Cc1cc(CCCCCOc2c(Cl)cc(-c3cccs3)cc2Cl)on1
MIC80 (Human rhinovirus sp. [1]): 1.11 µM (≈ 0.44 µg/mL)
MIC (rhinovirus B14 [2]): 7.32 µM (≈ 2.9 µg/mL)

SMILES: Cc1cc(CCCCCOc2c(Cl)cc(-c3ccoc3)cc2Cl)on1
MIC80 (Human rhinovirus sp. [1]): 2.9 µM (≈ 1.1 µg/mL)
MIC (rhinovirus B14 [3]): inactive

SMILES: Cc1cc(CCCCCOc2c(Cl)cc(-c3ccccn3)cc2Cl)on1
MIC80 (Human rhinovirus sp. [1]): 1.38 µM (≈ 0.54 µg/mL)
MIC (rhinovirus B14 [2]): 6.64 µM (≈ 2.6 µg/mL)

SMILES: Cc1cc(CCCCCOc2c(Cl)cc(-c3cnco3)cc2Cl)on1
MIC80 (Human rhinovirus sp. [1]): 2.24 µM (≈ 0.854 µg/mL)
MIC (rhinovirus B14 [2]): 12.8 µM (≈ 4.86 µg/mL)

SMILES: Cc1cc(CCCCCOc2c(Cl)cc(-c3ccsc3)cc2Cl)on1
MIC80 (Human rhinovirus sp. [1]): 2.88 µM (≈ 1.14 µg/mL)
MIC (rhinovirus B14 [3]): inactive

SMILES: Cc1cc(CCCCCOc2c(Cl)cc(-c3ccc(Cl)s3)cc2Cl)on1
MIC80 (Human rhinovirus sp. [1]): 3.13 µM (≈ 1.35 µg/mL)
MIC (rhinovirus B14 [2]): 5.3 µM (≈ 2.28 µg/mL)

SMILES: Cc1cc(CCCCCOc2c(Cl)cc(C3=NCCC3)cc2Cl)on1
MIC (rhinovirus B14 [3]): inactive

Next, values leading:

MIC80 (Human rhinovirus sp. [1]): 1.05 µM (≈ 0.399 µg/mL)
MIC (rhinovirus B14 [2]): 0.71 µM (≈ 0.27 µg/mL)
SMILES: Cc1cc(CCCCCOc2c(Cl)cc(-c3ccco3)cc2Cl)on1

MIC (rhinovirus B14 [2]): 0.97 µM (≈ 0.38 µg/mL)
SMILES: Cc1cc(CCCCCOc2c(Cl)cc(-c3ccncc3)cc2Cl)on1

MIC (rhinovirus A50): 0.06 µM (≈ 0.023 µg/mL)
MIC (rhinovirus A22): 0.02 µM (≈ 0.00767 µg/mL)
MIC (rhinovirus A21): 0.02 µM (≈ 0.00767 µg/mL)
MIC80 (Human rhinovirus sp. [1]): 0.33 µM (≈ 0.126 µg/mL)
MIC (rhinovirus A25): 0.29 µM (≈ 0.111 µg/mL)
MIC (rhinovirus A89): 0.02 µM (≈ 0.00767 µg/mL)
MIC (rhinovirus B14 [4]): 1.2 µM (≈ 0.46 µg/mL)
MIC (rhinovirus A41): 0.89 µM (≈ 0.341 µg/mL)
MIC (rhinovirus B86): 0.21 µM (≈ 0.0805 µg/mL)
MIC (Human rhinovirus 1A): 2.51 µM (≈ 0.962 µg/mL)
MIC (rhinovirus A15): 0.41 µM (≈ 0.157 µg/mL)
MIC (rhinovirus B14 [2]): 1.2 µM (≈ 0.46 µg/mL)
MIC (rhinovirus A2 [5]): 0.023 µM (≈ 0.00882 µg/mL)
MIC (rhinovirus A30): 0.09 µM (≈ 0.0345 µg/mL)
MIC (rhinovirus A1B): 0.17 µM (≈ 0.0652 µg/mL)
MIC (rhinovirus A67): 0.18 µM (≈ 0.069 µg/mL)
MIC (rhinovirus B6): 0.23 µM (≈ 0.0882 µg/mL)
SMILES: Cc1cc(CCCCCOc2c(Cl)cc(C3=NCCO3)cc2Cl)on1 [WIN-54954]

MIC80 (Human rhinovirus sp. [1]): 2.14 µM (≈ 0.91 µg/mL)
MIC (rhinovirus B14 [2]): 2.59 µM (≈ 1.1 µg/mL)
SMILES: Cc1cc(CCCCCOc2c(Cl)cc(-c3nc(C)c(C)s3)cc2Cl)on1

MIC80 (Human rhinovirus sp. [1]): 7.02 µM (≈ 2.78 µg/mL)
MIC80 (Human rhinovirus sp. [6]): 7.02 µM (≈ 2.78 µg/mL)
MIC (rhinovirus B14 [2]): 2.04 µM (≈ 0.808 µg/mL)
SMILES: Cc1cc(CCCCCOc2c(Cl)cc(-c3nnnn3C)cc2Cl)on1

MIC80 (Human rhinovirus sp. [1]): 1.71 µM (≈ 0.652 µg/mL)
MIC (rhinovirus B14 [2]): 1.83 µM (≈ 0.698 µg/mL)
SMILES: Cc1cc(CCCCCOc2c(Cl)cc(-c3ncco3)cc2Cl)on1

MIC (rhinovirus A50): 0.06 µM (≈ 0.0238 µg/mL)
MIC (rhinovirus A22): 0.008 µM (≈ 0.00317 µg/mL)
MIC (rhinovirus A21): 0.02 µM (≈ 0.00793 µg/mL)
MIC80 (Human rhinovirus sp. [1]): 0.25 µM (≈ 0.0991 µg/mL)
MIC (rhinovirus A2 [7]): 0.025 µM (≈ 0.00991 µg/mL)
MIC (rhinovirus A25): 0.08 µM (≈ 0.0317 µg/mL)
MIC (rhinovirus A89): 0.01 µM (≈ 0.00396 µg/mL)
MIC (rhinovirus B14 [4]): 0.38 µM (≈ 0.151 µg/mL)
MIC (rhinovirus A41): 0.63 µM (≈ 0.25 µg/mL)
MIC (rhinovirus B86): 0.24 µM (≈ 0.0951 µg/mL)
MIC (Human rhinovirus 1A): 0.38 µM (≈ 0.151 µg/mL)
MIC (rhinovirus A15): 0.25 µM (≈ 0.0991 µg/mL)
MIC (rhinovirus B14 [2]): 0.38 µM (≈ 0.151 µg/mL)
MIC (rhinovirus A2 [5]): 0.025 µM (≈ 0.00991 µg/mL)
MIC (rhinovirus A30): 0.23 µM (≈ 0.0911 µg/mL)
MIC (rhinovirus A1B): 0.05 µM (≈ 0.0198 µg/mL)
MIC (rhinovirus A67): 0.18 µM (≈ 0.0713 µg/mL)
MIC (rhinovirus B6): 0.23 µM (≈ 0.0911 µg/mL)
SMILES: Cc1cc(CCCCCOc2c(Cl)cc(-c3nnn(C)n3)cc2Cl)on1

MIC80 (Human rhinovirus sp. [1]): 1.27 µM (≈ 0.501 µg/mL)
MIC (rhinovirus B14 [2]): 2.64 µM (≈ 1.04 µg/mL)
SMILES: Cc1cc(CCCCCOc2c(Cl)cc(-c3ccc(C)o3)cc2Cl)on1
